A selection: hits, their analogues and other compounds. The true share with any hit is near 1.9%.
UBC13 polyUb: human UBC13 polyubiquitination inhibition | P61088 | UBC13 polyubiquitin chain formation, TR-FRET | inhibition, % at 20 µM | 330,000 compounds, 0.47% hits | AID 485273; in the data active = inhibition above about 45%, passing the limit was not always enough; inconclusive = no clear call, values can overlap the other calls
Target sequence (P61088 whole entry, looked up): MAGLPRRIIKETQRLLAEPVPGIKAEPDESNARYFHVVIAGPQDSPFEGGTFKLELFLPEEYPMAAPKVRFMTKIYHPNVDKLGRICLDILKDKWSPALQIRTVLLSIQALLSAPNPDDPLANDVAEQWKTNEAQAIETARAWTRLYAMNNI
Neddylation inh: inhibitors of human cullin neddylation; TR-FRET cullin neddylation, biochemical; inhibition, % at 25 µM; 360,000 compounds, 0.58% hits; AID 651699; in the data active = inhibition above about 36%
SR-BI DiI inh: inhibitors of mouse SR-BI mediated HDL lipid uptake. Q61009. ldlA[mSR-BI] CHO cells, DiI-HDL uptake fluorescence, 3 h. inhibition, % at 12.5 µM. 320,000 compounds, 0.96% hits. AID 488896;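 active = mean replicate inhibition of at least 70% and a set share of replicates each scoring 70 or more; inconclusive = meets just one of the two criteria; inactive = fails both criteria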;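 note: 0% = median of neutral control wells and 100% = median of positive control wells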
Target sequence (Q61009 whole entry, looked up): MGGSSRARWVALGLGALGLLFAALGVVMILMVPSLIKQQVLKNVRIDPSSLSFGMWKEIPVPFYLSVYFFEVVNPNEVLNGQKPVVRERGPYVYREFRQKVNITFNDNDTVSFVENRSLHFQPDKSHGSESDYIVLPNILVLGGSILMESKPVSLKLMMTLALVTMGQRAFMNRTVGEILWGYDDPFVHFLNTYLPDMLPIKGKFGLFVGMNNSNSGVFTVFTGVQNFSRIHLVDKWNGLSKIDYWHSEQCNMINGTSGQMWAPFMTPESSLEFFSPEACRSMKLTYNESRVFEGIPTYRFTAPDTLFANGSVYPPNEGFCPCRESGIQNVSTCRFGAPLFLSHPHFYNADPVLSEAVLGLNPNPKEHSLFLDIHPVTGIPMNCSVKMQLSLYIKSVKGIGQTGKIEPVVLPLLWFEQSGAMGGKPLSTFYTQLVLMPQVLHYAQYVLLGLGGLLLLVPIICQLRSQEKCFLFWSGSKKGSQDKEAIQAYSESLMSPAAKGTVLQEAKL
SR-BI DiI-HDL act: enhances SR-BI lipid uptake from DiI-HDL. CHO ldlA[mSR-BI] cells, DiI-HDL uptake fluorescence, 3 h; 100 = double the neutral-control signal. activation, % at 12.5 µM. 320,000 compounds, 0.096% hits. AID 504775;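 active = mean replicate activation of at least 60% and every replicate at or above 60%; inconclusive = mean or all-replicate condition met, but not both; inactive = mean below 60% and not all replicates reaching 60%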;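 note: 0% = median plate neutral-control signal and 100% = twice that signal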
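Material – SR-BI-overexpressing, LDLR-lacking CHO cells · Medium – BSA-supplemented, HEPES-buffered Ham's F12, pH 7.4 · Doses – single concentration · Times – compound with DiI-HDL co-incubation, 3 h at 37 °C · Measured by – bottom-read fluorescence, 550/595 nm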
Casp3 counter: caspase-3 inhibition (UBC13 counter-screen) | shares compounds with UBC13 polyUb | Recombinant caspase-3, Caspase-Glo 3/7 luminescence, 60 min | inhibition, % at 20 µM | 1,400 compounds, 4% hits;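 active = mean inhibition across replicates above about 26%, limit read from the data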;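 note: plate controls were DMSO with caspase-3 for no effect and DMSO wells lacking enzyme for full effect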
UBC13 confirm: human UBC13 polyubiquitin inhibition, confirmed | shares compounds with UBC13 polyUb | UBC13 polyubiquitination, TR-FRET, biochemical | inhibition, % at 10 µM | 1,400 compounds, 68% hits | AID 488859; in the data active = inhibition above about 45%; inconclusive = no clear call, values can overlap the other calls
Active calls of the source: *; ? = inconclusive; nt = no result shown.

SMILES	UBC13 polyUb	Neddylation inh	SR-BI DiI inh	SR-BI DiI-HDL act	Casp3 counter	UBC13 confirm
O=C(NNC(=O)c1ccccn1)c1ccc(OC(F)F)cc1	96.0*	7.2	-8.4	8.4	59.1*	67.7*
C=CCn1c(=O)c(C(=O)Nc2ccccc2S(N)(=O)=O)c(O)c2ccccc21	46.3*	11.1	-7.8	7.8	1.5	9.6
CCC(C)N(CCNC(=O)c1ccc2c(c1)NC(=O)c1ccccc1S2)C1CCCCC1 (stereo not given)	51.5*	-5.3	-8.9	8.9	-2.3	69.6*
O=C(Nc1cccc(C2=NCCN2)c1)Nc1cccc(C2=NCCN2)c1	97.1*	-19.2	1.4	-1.4	-3.8	103.8*
CC1Cc2nc(SCC(=O)N3CCOCC3)n(C)c(=O)c2S1 (stereo not given)	-11.1	-14.4	-2.4	2.4	nt	nt
CC(=O)n1cc([C@H]2C=C(C(=O)Nc3ccccc3)O[C@@H](OCc3ccc(CO)cc3)C2)c2ccccc21	63.7*	-27.6	46.5	-46.5	7.1	57.9*
CCN(CC)CCCNc1nc2cc(OC)c(OC)cc2c2nc(-c3ccccc3)nn12	54.6*	nt	-16.8	16.8	-1.1	45.4*
CC(C)NC(=O)C1(C)CSCC(=O)N1CC(F)(F)F (stereo not given)	nt	-1.2	nt	nt	nt	nt
COc1cc2nc(NCCCN3CCN(C)CC3)n3nc(-c4ccccc4)nc3c2cc1OC	65.5*	nt	-1.2	1.2	4.8	74.5*
C=CC[C@H](CC(=O)NCCO)C(=O)N[C@H](COC(=O)[C@H](CC=C)CC(=O)OC(C)(C)C)Cc1c[nH]c2ccccc12	16.7	0.0	-4.9	4.9	nt	nt
Nc1nonc1-n1nnc(C(=O)N/N=C/c2ccccc2Br)c1CN1CCCC1	63.3*	5.6	nt	nt	-3.9	2.0
CCCCCCCCCCOC(=O)Cn1c(COc2ccccc2)[n+](C)c2ccccc21	58.8*	9.1	-13.5	13.5	-4.6	69.8*
CCCCN(C=O)c1c(CC)nc2ccc(C(=O)NCCOc3ccc(OC)cc3)cn12	nt	11.1	nt	nt	nt	nt
CO/N=C/NC(=O)NOCc1ncc(C(F)(F)F)cc1Cl	-1.4	-8.0	25.6	-25.6	nt	nt
CCC(C)NC(=O)c1cn(CCOC)c(=O)c2c1c1ccccc1n2C (stereo not given)	8.1	31.1	11.6	-11.6	nt	nt
Cc1ccc(COC(=O)CCN=C2NS(=O)(=O)c3ccccc32)cc1	6.0	6.2	-5.2	5.2	nt	nt
CCN(CC)C(=O)c1[nH]cnc1C(=O)N[C@H](C)c1ccccc1	-1.3	1.4	-5.0	5.0	nt	nt
CCCCCCn1c(=O)n2n(c1=O)C[C@]1(OC(=O)Nc3c(C)noc3C)CN(S(=O)(=O)c3ccc(C)cc3)C[C@]1(O)C2	nt	0.1	nt	nt	nt	nt
CN(C)CCCn1cnc2c(c1=N)C(c1ccccc1)c1ccc3ccccc3c1O2 (stereo not given)	70.9*	-9.6	-15.3	15.3	2.0	82.1*
Cc1nc(N)sc1C(=O)N/N=C/c1ccco1	72.3*	-23.4	-27.0	27.0	24.6	62.7*
CCOC(=O)N1CCN(S(=O)(=O)c2ccc(C(=O)N(CCN(C)C)c3nc4ccc(Cl)cc4s3)cc2)CC1	7.7	-2.2	-15.3	15.3	nt	nt
CCCCC(=O)NC(=S)NNC(=O)c1ccc(OC)cc1	68.6*	0.7	-47.3	47.3	1.9	40.8
COc1ccc(S(=O)(=O)NC(=O)C2(C)CCN2C(=O)C2CCCCC2)cc1OC (stereo not given)	nt	-5.5	nt	nt	nt	nt
COc1ccc(CNC(=O)C(=O)c2cn(CC(=O)N3CCCC3)c3ccccc23)cc1	-0.7	-19.9	46.0	-46.0	nt	nt
O=C(O)Cn1ccc2cc(S(=O)(=O)N3CCCCC3)ccc21	nt	-5.7	nt	nt	nt	nt
SMILES	UBC13 polyUb	Neddylation inh	SR-BI DiI inh	SR-BI DiI-HDL act	Casp3 counter	UBC13 confirm
O=C(CCCOc1ccccc1)Nc1ccc(S(=O)(=O)N2CCOCC2)cc1	-4.5	-4.4	5.4	-5.4	nt	nt
CCOc1cccc2sc(N(CCCN(C)C)C(=O)c3ccc(S(=O)(=O)N4CCc5ccccc5C4)cc3)nc12	90.8*	-1.0	4.2	-4.2	-0.9	110.5*
Cc1ccc(NC(=O)CS(=O)CC(=O)NCCCc2ccccc2)cc1Cl (stereo not given)	64.9*	-9.4	-5.8	5.8	2.7	73.3*
COc1ccc(C(=O)NC(=S)NNC(=O)c2ccc(NC(C)=O)cc2)cc1Br	71.2*	4.3	34.5	-34.5	0.9	103.6*
O=c1c2cc(N3CCOCC3)ccc2[nH]c(=S)n1Cc1ccccc1Cl	45.2*	14.6	11.2	-11.2	-3.8	?
CCCCCCNC(=O)N[C@@H](C(=O)NCCC[C@H]1CN2C(=NC[C@@H]2Cc2ccccc2)N1CCc1cccc(OC)c1)C(C)C	56.6*	nt	nt	nt	1.5	60.7*
COc1ccc(C(C(=O)NC(C)(C)C)N(C(=O)CNC(=O)c2cccs2)c2cccnc2)cc1OC (stereo not given)	5.2	2.9	-7.0	7.0	nt	nt
Cc1ccc(C(=O)N2CCN(c3ccc(NC(=O)c4cc(C)cc(C)c4)cc3)CC2)cc1	-1.4	-3.6	30.0	-30.1	nt	nt
COc1ccc(-c2cc3ccccc3oc2=O)cc1NC(=S)NC(=O)c1ccc2c(c1)OCCO2	48.6*	-1.2	-2.5	2.5	0.5	46.0*
COc1cc(/C=C/c2ccc3cccc([N+](=O)[O-])c3n2)ccc1OCC#N	-3.4	-13.0	62.7	-62.7	nt	nt
CC(=O)NC(c1cc(Cl)c2ccccc2c1O)C(C)C (stereo not given)	80.9*	nt	5.3	-5.3	-3.8	56.4*
O=C(Nc1ccc(N2CCOCC2)cc1)c1ccc(Cl)c(S(=O)(=O)N2CCCC2)c1	3.1	34.4	58.3	-58.3	nt	nt
C#CCOCCOCCOCCNc1nc(N2CCN(C(=O)[C@H]([C@@H](C)CC)n3cc([C@@H](N)Cc4ccc(O)cc4)nn3)CC2)nc(N2CCN(C(=O)[C@H](Cc3ccc(O)cc3)n3cc([C@@H](N)C(C)CC)nn3)CC2)n1 (stereo not given in full)	63.8*	-17.4	7.4	-7.4	1.0	56.8*
COc1cc(C(=O)Nc2nc3ccc(S(C)(=O)=O)cc3s2)cc(OC)c1C	47.0*	-21.2	69.1	-69.1	0.4	23.5
CCc1cccc2c(C(=O)C(NCCOC)c3ccccc3)c[nH]c12 (stereo not given)	22.6	0.3	-5.1	5.1	nt	nt
COc1cc(CNCCc2c[nH]c3ccccc23)ccc1OCc1ccccc1F	47.1*	3.1	-32.6	32.6	-0.7	44.2
COc1c(C)cccc1C(=O)Nc1ccc(N2CCN(C(=O)c3ccccc3C)CC2)cc1	4.0	19.9	41.3	-41.3	nt	nt
Cc1cc(C)n2nc(-c3ccccc3)cc2n1	3.1	nt	19.6	-19.5	nt	nt
CCn1c(=O)cc(SCC(=O)NCCCN2CCN(c3ccc(F)cc3)CC2)c2ccccc21	91.7*	-16.6	48.8	-48.8	0.3	?
C#CCOCCOCCOCCNc1nc(N2CCN(C(=O)Cn3cc(CCCCN)nn3)CC2)nc(N2CCN(C(=O)Cn3cc(CCCCN)nn3)CC2)n1	25.5	-13.0	-34.6	34.6	nt	nt
CC(C)N1CCc2c(sc(NC(=O)c3ccc(S(=O)(=O)N4CCc5ccccc54)cc3)c2C(N)=O)C1	50.4*	26.4	-35.3	35.3	0.2	40.7
COC(=O)C1=C(C)N(Cc2ccccc2)C(=NCc2ccccc2)N[C@H]1c1cccc(C(F)(F)F)c1	76.5*	-12.3	-15.0	15.0	-3.2	82.5*
